Experimental data published in ChEMBL document CHEMBL5154665, “Design, synthesis, biochemical evaluation, radiolabeling and in vivo imaging with high affinity class-IIa histone deacetylase inhibitor for molecular imaging and targeted therapy” (Eur J Med Chem, 2022).

Columns and labels:
[1] = Inhibition of HDAC class 2a in human HT-29 cells using TFA-lysine as fluorogenic substrate by fluorescence microplate reader assay; assay type: cell-based
Outline: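 HT-29 cells were plated at 200,000 cells/well in RPMI without phenol red with 0.1% FBS, with 100 µM Boc-Lys-TFA for class IIa or 200 µM Boc-Lys-Ac for class I/IIb. Compounds ran as an 11-point curve (5% final DMSO), with 5 µM trichostatin A as the positive control. Incubation was 3 h at 37 °C, then trypsin developer with Tween 80 for 1 h to lyse cells and release fluorophore.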

[2] = molecular target: T1, Class 1 histone deacetylase (Homo sapiens, UniProt Q13547+O15379+Q92769+Q9BY41); assay: Inhibition of HDAC class 1 in human PANC-1 cells using TFA-lysine as fluorogenic substrate by fluorescence microplate reader assay; assay type: cell-based
[3] = molecular target: T1, Class 1 histone deacetylase; assay: Inhibition of HDAC class 1 in human L3.6pl cells using TFA-lysine as fluorogenic substrate by fluorescence microplate reader assay; assay type: cell-based
[4] = Inhibition of HDAC class 2b in human PANC-1 cells using TFA-lysine as fluorogenic substrate by fluorescence microplate reader assay; assay type: cell-based
[5] = Inhibition of HDAC class 2b in human L3.6pl cells using TFA-lysine as fluorogenic substrate by fluorescence microplate reader assay; assay type: cell-based
[6] = Inhibition of HDAC class 2a in human HT-29 cells using Boc-Lys-TFA as substrate incubated for 3 hrs by microplate reader assay; assay type: cell-based; conditions: HT-29, 3 h
[7] = molecular target: T1, Class 1 histone deacetylase; assay: Inhibition of HDAC class 1 in human HT-29 cells using Boc-Lys-Ac as substrate incubated for 3 hrs by microplate reader assay; assay type: cell-based
[8] = Inhibition of HDAC class 2b in human HT-29 cells using Boc-Lys-Ac as substrate incubated for 3 hrs by microplate reader assay; assay type: cell-based; conditions: HT-29, 3 h
[9] = molecular target: Histone deacetylase 5 (Homo sapiens, UniProt Q9UQL6); assay: Inhibition of recombinant human HDAC5 using fluorogenic substrate by fluorescence microplate reader assay
Sequence of Histone deacetylase 5 (Q9UQL6 whole entry, canonical isoform): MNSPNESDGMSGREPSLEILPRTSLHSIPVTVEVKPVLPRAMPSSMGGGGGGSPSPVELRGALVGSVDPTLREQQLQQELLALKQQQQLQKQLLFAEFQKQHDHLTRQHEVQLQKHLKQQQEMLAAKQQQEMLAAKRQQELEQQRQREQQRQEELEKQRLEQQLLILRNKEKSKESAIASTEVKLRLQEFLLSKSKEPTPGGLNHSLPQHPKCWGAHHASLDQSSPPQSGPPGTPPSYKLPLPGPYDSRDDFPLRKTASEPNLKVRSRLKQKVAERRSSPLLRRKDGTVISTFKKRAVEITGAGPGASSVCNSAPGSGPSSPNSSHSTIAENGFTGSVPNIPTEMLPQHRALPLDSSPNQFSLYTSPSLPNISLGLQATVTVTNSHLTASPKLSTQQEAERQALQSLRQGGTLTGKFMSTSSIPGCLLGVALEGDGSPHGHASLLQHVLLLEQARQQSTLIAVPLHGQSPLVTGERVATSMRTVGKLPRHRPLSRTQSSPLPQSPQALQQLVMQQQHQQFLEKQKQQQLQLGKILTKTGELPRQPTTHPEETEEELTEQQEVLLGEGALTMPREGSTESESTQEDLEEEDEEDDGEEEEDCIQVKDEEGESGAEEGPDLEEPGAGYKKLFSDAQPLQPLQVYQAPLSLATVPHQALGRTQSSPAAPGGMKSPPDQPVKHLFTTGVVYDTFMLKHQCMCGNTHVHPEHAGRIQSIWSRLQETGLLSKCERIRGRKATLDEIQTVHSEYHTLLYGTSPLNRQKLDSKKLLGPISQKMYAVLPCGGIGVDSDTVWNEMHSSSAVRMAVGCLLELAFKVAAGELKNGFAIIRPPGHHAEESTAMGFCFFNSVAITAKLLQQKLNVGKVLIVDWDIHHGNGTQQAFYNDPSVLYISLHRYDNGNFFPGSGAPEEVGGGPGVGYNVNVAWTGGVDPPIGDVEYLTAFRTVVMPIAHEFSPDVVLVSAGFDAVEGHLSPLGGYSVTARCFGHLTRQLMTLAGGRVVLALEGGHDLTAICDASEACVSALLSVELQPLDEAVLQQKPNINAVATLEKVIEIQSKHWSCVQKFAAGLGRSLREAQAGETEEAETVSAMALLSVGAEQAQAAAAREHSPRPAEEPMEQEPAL
Outline: (§1)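 Recombinant human HDAC isoforms were tested at 9 inhibitor dilutions in commercial fluorogenic enzyme kits, per the manufacturer's protocol. For class IIa enzymes, deacetylation of a TFA-lysine substrate lets trypsin release a fluorophore, read on a microplate reader. IC50 came from a nonlinear fit of % HDAC activity inhibition against compound concentration.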

[10] = molecular target: Histone deacetylase 9 (Homo sapiens, UniProt Q9UKV0); assay: Inhibition of recombinant human HDAC9 using fluorogenic substrate by fluorescence microplate reader assay; outline: as §1
Sequence of Histone deacetylase 9 (Q9UKV0 whole entry): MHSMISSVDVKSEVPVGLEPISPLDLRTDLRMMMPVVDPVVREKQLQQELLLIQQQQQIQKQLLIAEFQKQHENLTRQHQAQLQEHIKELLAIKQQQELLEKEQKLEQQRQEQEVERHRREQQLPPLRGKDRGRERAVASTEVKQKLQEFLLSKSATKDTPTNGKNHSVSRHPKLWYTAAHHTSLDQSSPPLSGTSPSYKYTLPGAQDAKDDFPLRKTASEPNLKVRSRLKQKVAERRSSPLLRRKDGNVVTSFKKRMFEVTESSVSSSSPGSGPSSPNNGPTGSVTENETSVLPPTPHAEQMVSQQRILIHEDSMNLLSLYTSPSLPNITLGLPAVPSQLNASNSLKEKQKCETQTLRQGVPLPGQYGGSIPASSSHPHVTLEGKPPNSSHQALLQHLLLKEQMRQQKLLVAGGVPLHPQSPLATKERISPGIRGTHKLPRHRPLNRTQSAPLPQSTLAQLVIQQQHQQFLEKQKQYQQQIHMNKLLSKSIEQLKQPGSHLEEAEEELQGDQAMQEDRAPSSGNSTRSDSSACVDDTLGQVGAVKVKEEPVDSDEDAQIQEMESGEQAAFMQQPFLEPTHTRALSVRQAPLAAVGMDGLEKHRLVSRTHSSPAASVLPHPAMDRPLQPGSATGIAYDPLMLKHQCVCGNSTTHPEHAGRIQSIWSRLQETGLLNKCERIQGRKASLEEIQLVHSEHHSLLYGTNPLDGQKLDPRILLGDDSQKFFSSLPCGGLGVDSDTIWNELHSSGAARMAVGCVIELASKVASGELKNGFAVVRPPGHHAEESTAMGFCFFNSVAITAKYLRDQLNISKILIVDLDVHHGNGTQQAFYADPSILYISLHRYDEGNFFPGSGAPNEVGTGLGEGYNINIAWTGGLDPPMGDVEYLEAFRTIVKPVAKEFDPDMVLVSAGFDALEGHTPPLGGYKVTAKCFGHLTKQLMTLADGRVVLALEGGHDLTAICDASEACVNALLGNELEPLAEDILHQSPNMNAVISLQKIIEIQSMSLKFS

[11] = molecular target: T2, Polyamine deacetylase HDAC10 (Homo sapiens, UniProt Q969S8); assay: Inhibition of recombinant human HDAC10 using fluorogenic substrate by fluorescence microplate reader assay; outline: as §1
T2 sequence (Q969S8 whole entry): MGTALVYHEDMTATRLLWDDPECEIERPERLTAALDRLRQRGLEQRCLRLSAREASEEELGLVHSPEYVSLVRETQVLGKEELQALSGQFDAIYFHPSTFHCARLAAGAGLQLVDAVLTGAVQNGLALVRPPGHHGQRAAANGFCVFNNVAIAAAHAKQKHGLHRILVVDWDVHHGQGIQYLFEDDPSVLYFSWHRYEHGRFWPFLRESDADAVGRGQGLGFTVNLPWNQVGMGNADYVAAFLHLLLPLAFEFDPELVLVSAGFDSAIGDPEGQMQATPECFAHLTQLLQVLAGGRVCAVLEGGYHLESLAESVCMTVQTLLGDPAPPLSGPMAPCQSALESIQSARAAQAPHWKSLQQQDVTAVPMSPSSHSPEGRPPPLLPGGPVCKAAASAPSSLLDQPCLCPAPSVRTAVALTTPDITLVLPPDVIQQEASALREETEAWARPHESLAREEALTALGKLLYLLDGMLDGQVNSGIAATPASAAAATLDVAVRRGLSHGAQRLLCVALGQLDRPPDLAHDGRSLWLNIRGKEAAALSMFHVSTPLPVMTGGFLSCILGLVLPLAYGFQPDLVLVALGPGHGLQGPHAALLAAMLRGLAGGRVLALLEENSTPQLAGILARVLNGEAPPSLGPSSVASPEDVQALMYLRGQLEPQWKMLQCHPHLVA

[12] = molecular target: Histone deacetylase 1 (Homo sapiens, UniProt Q13547); assay: Inhibition of recombinant human HDAC1 using fluorogenic substrate by fluorescence microplate reader assay; outline: as §1
Sequence of Histone deacetylase 1 (Q13547 whole entry): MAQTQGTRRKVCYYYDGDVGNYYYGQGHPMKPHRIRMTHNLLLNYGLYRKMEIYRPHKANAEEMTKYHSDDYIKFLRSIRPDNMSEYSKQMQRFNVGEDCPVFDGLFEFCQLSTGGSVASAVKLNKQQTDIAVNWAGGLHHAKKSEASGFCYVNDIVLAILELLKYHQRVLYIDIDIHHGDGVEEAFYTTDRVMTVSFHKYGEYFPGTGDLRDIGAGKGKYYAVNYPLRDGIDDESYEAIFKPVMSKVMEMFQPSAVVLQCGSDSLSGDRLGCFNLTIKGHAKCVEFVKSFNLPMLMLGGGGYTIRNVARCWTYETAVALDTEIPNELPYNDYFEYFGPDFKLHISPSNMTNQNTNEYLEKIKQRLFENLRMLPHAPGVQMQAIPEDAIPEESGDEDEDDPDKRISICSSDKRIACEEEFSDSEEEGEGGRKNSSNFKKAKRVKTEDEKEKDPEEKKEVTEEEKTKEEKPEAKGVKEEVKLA

[13] = molecular target: Histone deacetylase 3 (Homo sapiens, UniProt O15379); assay: Inhibition of recombinant human HDAC3 using fluorogenic substrate by fluorescence microplate reader assay; outline: as §1
Sequence of Histone deacetylase 3 (O15379 whole entry): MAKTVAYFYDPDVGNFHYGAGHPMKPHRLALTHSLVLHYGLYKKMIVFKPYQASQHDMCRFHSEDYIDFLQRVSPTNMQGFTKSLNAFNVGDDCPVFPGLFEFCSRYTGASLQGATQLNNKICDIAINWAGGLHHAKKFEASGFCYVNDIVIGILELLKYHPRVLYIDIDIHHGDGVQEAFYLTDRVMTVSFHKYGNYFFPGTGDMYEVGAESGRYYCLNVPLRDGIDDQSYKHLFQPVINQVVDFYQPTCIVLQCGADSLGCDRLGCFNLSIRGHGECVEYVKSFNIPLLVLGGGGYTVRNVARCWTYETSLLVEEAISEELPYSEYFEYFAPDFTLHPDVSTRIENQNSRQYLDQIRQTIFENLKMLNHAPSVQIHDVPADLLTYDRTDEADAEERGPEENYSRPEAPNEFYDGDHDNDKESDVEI

[14] = molecular target: T3, Protein deacetylase HDAC6 (Homo sapiens, UniProt Q9UBN7); assay: Inhibition of recombinant human HDAC6 using fluorogenic substrate by fluorescence microplate reader assay; outline: as §1
T3 sequence (Q9UBN7 whole entry): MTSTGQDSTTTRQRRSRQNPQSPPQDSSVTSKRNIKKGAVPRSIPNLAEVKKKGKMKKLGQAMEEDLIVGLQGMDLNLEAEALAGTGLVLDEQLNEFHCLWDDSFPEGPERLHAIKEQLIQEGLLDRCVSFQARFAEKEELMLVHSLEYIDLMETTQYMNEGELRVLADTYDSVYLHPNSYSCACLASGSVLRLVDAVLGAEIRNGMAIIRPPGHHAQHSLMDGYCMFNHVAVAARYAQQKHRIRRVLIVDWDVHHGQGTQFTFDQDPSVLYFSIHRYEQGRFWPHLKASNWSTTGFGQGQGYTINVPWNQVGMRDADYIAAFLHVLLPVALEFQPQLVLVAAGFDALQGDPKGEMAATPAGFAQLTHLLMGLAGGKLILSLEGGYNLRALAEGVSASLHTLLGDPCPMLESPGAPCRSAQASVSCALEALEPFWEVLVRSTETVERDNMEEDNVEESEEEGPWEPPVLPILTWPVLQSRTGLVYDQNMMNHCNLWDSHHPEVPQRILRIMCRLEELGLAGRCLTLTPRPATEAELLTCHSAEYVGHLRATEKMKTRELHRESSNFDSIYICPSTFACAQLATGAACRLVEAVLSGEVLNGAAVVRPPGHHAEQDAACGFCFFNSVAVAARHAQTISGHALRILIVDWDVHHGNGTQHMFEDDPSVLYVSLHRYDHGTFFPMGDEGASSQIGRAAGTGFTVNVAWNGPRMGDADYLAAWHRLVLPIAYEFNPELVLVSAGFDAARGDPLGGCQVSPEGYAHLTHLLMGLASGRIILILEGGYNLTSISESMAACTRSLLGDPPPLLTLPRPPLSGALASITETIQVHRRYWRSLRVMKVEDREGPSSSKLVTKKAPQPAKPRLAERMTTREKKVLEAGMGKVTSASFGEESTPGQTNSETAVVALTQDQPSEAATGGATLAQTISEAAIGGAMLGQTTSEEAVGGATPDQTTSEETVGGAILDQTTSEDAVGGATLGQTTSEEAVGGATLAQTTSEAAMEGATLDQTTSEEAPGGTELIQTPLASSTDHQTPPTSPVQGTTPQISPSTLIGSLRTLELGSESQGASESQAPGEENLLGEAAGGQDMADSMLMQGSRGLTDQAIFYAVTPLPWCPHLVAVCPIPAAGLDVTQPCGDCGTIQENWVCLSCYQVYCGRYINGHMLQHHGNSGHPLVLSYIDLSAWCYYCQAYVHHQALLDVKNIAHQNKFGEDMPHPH

IC50 [1]: 1 µM | IC50 [2]: > 5 µM | IC50 [3]: > 5 µM | IC50 [4]: > 5 µM | IC50 [5]: > 5 µM | IC50 [6]: 1 µM | IC50 [7]: > 50 µM | IC50 [8]: > 50 µM | IC50 [9]: 0.148 µM | IC50 [10]: 0.0024 µM | IC50 [11]: > 5 µM | IC50 [12]: > 5 µM | IC50 [13]: > 5 µM | IC50 [14]: > 5 µM
SMILES: CC(C)(CNC(=O)c1cccc(-c2noc(C(F)(F)F)n2)c1)c1coc(-c2ccccc2)n1
